Test results from ChEMBL document CHEMBL1773021, “Virtual screening identification of novel severe acute respiratory syndrome 3C-like protease inhibitors and in vitro confirmation” (Bioorg Med Chem Lett, 2011).
Active and inactive are the calls of the source. No cut-off for these calls is given here.

Tests used:
[1] = molecular target: T1, Replicase polyprotein 1ab (Severe acute respiratory syndrome-related coronavirus, UniProt P0C6X7); assay: Inhibition of SARS coronavirus recombinant 3C-like protease expressed in Escherichia coli BL21(DE3) after 30 mins by FRET based assay
[2] = molecular target: Replicase polyprotein 1ab (Severe acute respiratory syndrome-related coronavirus) (UniProt P0C6X7); assay: Inhibition of SARS coronavirus recombinant 3C-like protease expressed in Escherichia coli BL21(DE3) at 100 uM after 18 mins by FRET based assay
[3] = molecular target: T1, Replicase polyprotein 1ab; assay: Inhibition of SARS coronavirus recombinant 3C-like protease expressed in Escherichia coli BL21(DE3) by Lineweaver-Burk plot analysis
In short: (§1)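 Inhibitor at 0, 20, 30, 40, 50 and 60 μM; substrate at 5, 7.5 and 10 μM. Mode assigned from Lineweaver–Burk and Dixon plots. Km and Ki come from linear regression, with Ki taken from the common x-axis intercept on the Dixon plot.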

[4] = molecular target: Replicase polyprotein 1ab (Severe acute respiratory syndrome-related coronavirus) (UniProt P0C6X7); assay: Competitive inhibition of SARS coronavirus recombinant 3C-like protease expressed in Escherichia coli BL21(DE3) by Dixon plot analysis; in short: as §1

| SMILES | IC50 [1] [µM] | inhibition [2] [%] | Ki [3] [µM] | inhibition [4] |
| --- | --- | --- | --- | --- |
| COc1cc(/C=N/NC(=O)/C(=C\c2ccccc2)NC(=O)c2ccccc2)cc(OC)c1O | 77.1 | 56.1 |  |  |
| Nc1nc(CSc2nnc(-c3cccc4ccccc34)n2-c2ccccc2)cs1 | 58.3 | 58.2 |  |  |
| Cc1ccc(C(=O)N/C(=C\c2ccc(-c3cccc([N+](=O)[O-])c3)o2)C(=O)NCCCN(C)C)cc1 | 38.6 | 82.6 | 9.11 | Active |
| Cc1ccc(C(=O)N/C(=C\c2ccc(-c3ccccc3[N+](=O)[O-])o2)C(=O)NCCCN(C)C)cc1 | 41.4 | 81.4 | 9.93 | Active |
| O=C(CSc1ncnc2c1sc1nc(N3CCOCC3)c3c(c12)CCCC3)NCc1ccco1 | 90.7 | 53.3 |  |  |
| Cc1nc(C)c(C(=O)C2=C(O)C(=O)N(CCCN3CCOCC3)C2c2cccc([N+](=O)[O-])c2)s1 (stereo not drawn) | 101 | 49.1 |  |  |
| COc1cc(C2C(C(=O)c3ccc(OCC(C)C)cc3C)=C(O)C(=O)N2CCN(C)C)ccc1O (stereo not drawn) | 62.8 | 61.4 |  |  |
